In ChEMBL document CHEMBL1142616, “New diketopiperazine alkaloids from Penicillium fellutanum” (J Nat Prod, 2000):
Activity calls are given as the source filed them.

Assays:
Format in all cases: functional, cell-based
K562 = assay: Cytotoxicity against human K562 cells after 72 hrs
Procedure, shortened: (§1)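 Cells were exposed for 72 h of cultivation; L-929 mouse fibroblasts and HeLa human cells grown adherent, K-562 human leukemia cells grown nonadherent. Result given as IC50 in µg/mL.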

HeLa = assay: Cytotoxicity against human HeLa cells after 72 hrs; procedure, shortened: as §1
L929 = assay: Cytotoxicity against mouse L929 cells after 72 hrs; procedure, shortened: as §1

Measured: Activity

O=C1N[C@@H](Cc2c[nH]c3ccccc23)C(=O)N[C@H]1Cc1c[nH]c2ccccc12
inactive: all assays above

C=CC(C)(C)c1[nH]c2ccccc2c1C[C@@H]1NC(=O)[C@H](Cc2c[nH]c3ccccc23)NC1=O
inactive: all assays above

C=CC(C)(C)c1[nH]c2ccccc2c1C[C@@H]1NC(=O)[C@H](Cc2c(C(C)(C)C=C)[nH]c3ccccc23)NC1=O
inactive: all assays above
